# Compound activity: PubChem BioAssay, Broad Institute
# CFTR F508del cor: CFTR F508del correction in bronchial cells; CFBE cells, YFP halide quenching; stimulated with forskolin plus potentiator P3; % fluorescence drop versus neutral controls; activity (quench increase), % at 7.58 µM; 0.36% of 350,000 active;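 active = mean added fluorescence quench of at least 8% versus neutral control, with both replicates also reaching 8%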;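 also: cells transiently co-express mutant CFTR-F508del with the halide-sensitive YFP; corrector assay measuring rescue of mutant channel to the surface after 24 h compound exposure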
# INS-1E GSIS act: GLuc luminescence reporter in INS-1E cells, primary screen for activators of glucose-dependent secretion of insulin. 0.61% of 370,000 active. activation, % at 16.6 µM. INS-1E GLuc reporter insulin secretion, 2-3 h. AID 743287;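 active = lowest replicate activation of at least 40%, so every replicate reaches that level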;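 also: 0% = median of neutral control wells and 100% = median of IBMX positive control wells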
# miR-122 sensor: miR-122 inhibition in Huh7 cells | Huh7 miR-122 Renilla luciferase sensor, 48 h; neutral wells = 0, positive control = 100 | 0.3% of 340,000 active | activation (reporter increase), % at 12.5 µM;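 active = mean replicate activation score at least 90 and every replicate individually at or above 90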;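 also: higher luciferase means less miR-122 activity so hits act as miR-122 inhibitors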
# Env fusion inh: inhibitors of HIV Env-mediated cell fusion. HeLa-JRFL Env/CEM21 cell fusion, luciferase. inhibition, % at 12.3 µM. 1.1% of 360,000 active;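 active = mean replicate inhibition score of at least 50 and every replicate individually at or above 50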;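 also: 0% = plate neutral controls and 100% = maraviroc near 300 nM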
# Ecoli rRNA inh: inhibitors of bacterial rRNA selective over humanized ribosomes; E. coli WT GFP vs humanized-ribosome RFP mutants, fluorescence, 24 h; hits give low values; DMSO median 0, no signal -100; GFP signal change (wild-type ribosome), % (no concentration beside the values); 1.6% of 350,000 active; AID 720706;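 active = significant combined selectivity score with lowered wild-type GFP, culture density cut under 30%, mutant RFP and density less affected; inactive = any of these conditions unmet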
# Cneo AK release: causes C. neoformans cell lysis; lysis activity, % at 15 µM; AID 651654; 0.2% of 360,000 active; adenylate kinase release luminescence, 4 h; normalised: neutral wells 0, clomiphene wells 100;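 active = mean lysis activity across replicates of at least 80%, whatever share of replicates individually reach that level; inactive = mean lysis activity below 80%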
#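 read-out = cell lysis signal | test system = log-phase Cryptococcus neoformans yeast cells | input = cells at 5 × 10^6 per mL | medium = fresh YPD growth medium | signal = luminescent adenylate kinase detection reagent | timing = 4 h at 37 °C static, read 1 h later | dosing = single dose | controls = Clomiphene as positive lysis control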
# An asterisk follows results filed as active; nt = not tested or not shown; [ ] = remark or other dose. This is a sample that favours compounds with a hit; in the whole collection about 3.1% have one here.
SMILES,CFTR F508del cor,INS-1E GSIS act,miR-122 sensor,Env fusion inh,Ecoli rRNA inh,Cneo AK release
COCC(=O)N(C[C@H]1N[C@H](CO)[C@H]1c1ccc(C2=CCCC2)cc1)C(C)C,0,22,-7[16.7 µM],nt,1,-1
COc1ccc2nc(NC(C)=O)sc2c1,nt,nt,-4,-90,nt,-5
CCC(=O)N(C)C[C@@H]1Oc2cc(C#CC(C)C)ccc2S(=O)(=O)N([C@@H](C)CO)C[C@@H]1C,-6,-1,-6[16.7 µM],32[16.7 µM],-2,-6
C[C@@H](C(=O)Nc1ccc2ccccc2c1)[C@H]1C[C@]1(C)[C@H](NC(=O)c1cccnc1)c1ccccc1,0,-48,nt,68*,-10,nt
CNC[C@H]1Oc2ccc(NC(=O)Nc3ccc(F)cc3)cc2CC(=O)N([C@@H](C)CO)C[C@@H]1C,0,21,0[16.7 µM],nt,5,3
C[C@@H]1CN([C@H](C)CO)C(=O)Cc2cc(NC(=O)C3CCCCC3)ccc2O[C@H]1CN(C)Cc1ccc(C(=O)O)cc1,2,-4,-5[16.7 µM],-11[16.7 µM],2,-11
O=C(O)c1ccc(-c2nc(-c3ccccc3)c(-c3cccs3)[nH]2)cc1,0,53*,-3,-26,5,nt
CCOc1ccc(C(=O)Nc2ccc(-c3nc4ccccc4[nH]3)cc2)cc1[N+](=O)[O-],nt,102*,nt,7,nt,nt
Cc1noc(C)c1S(=O)(=O)Nc1ccc2c(c1)C(=O)N([C@H](C)CO)C[C@@H](C)[C@H](CN(C)Cc1ccccc1)OCCCC[C@@H](C)O2,-3,-5,-1[16.7 µM],-92[16.7 µM],-1,1
CCn1c(-c2ccccc2)csc1=Nc1ccc(S(=O)(=O)O)cc1,0,15,nt,34,7,nt
COc1ccc(Cl)cc1N(CC(=O)N/N=C/c1ccc(OC(C)C)cc1)S(=O)(=O)c1ccc(C)c([N+](=O)[O-])c1,-3,-10,nt,nt,5,nt
Cc1nn(Cc2c(F)c(F)c(F)c(F)c2F)c(C)c1NC(=O)c1ccc(COc2ccccc2Cl)o1,nt,-26,-25,66*,nt,nt
O=C(CCc1ccc(S(=O)(=O)N2CCOCC2)cc1)Nc1nc(COc2ccccc2)cs1,nt,-7,-4,80*,nt,nt
CC(OC(=O)c1ccc(NC(=O)CC#N)cc1)C(=O)NCCC1=CCCCC1 (stereo not given),2,2,1,76*,11,-1
COc1ccc(CCNC(=O)c2ccc(Cl)c(S(=O)(=O)N3CCCC3)c2)cc1,3,-38,-4,3,-29*,0
O=C(Nc1ccccc1F)N[C@@H]1CC[C@H](CCNS(=O)(=O)c2ccc(F)cc2)O[C@@H]1CO,2,-2,nt,-20[16.7 µM],-3,-1
C[C@H](CO)N1C[C@H](C)[C@@H](CN(C)Cc2cccc(F)c2)Oc2ncc(-c3cccc(F)c3)cc2C1=O,-1,-12,-6[16.7 µM],15[16.7 µM],-2,nt
O=c1c2ccccc2c(C=NC2CCS(=O)(=O)C2)c(O)n1-c1ccccc1 (stereo not given),nt,nt,1,-51,nt,1
CCNc1nc(NC(C)C)nc(N(C)C#N)n1,3,58*,14,8,1,2
COc1ccc(N(C(=O)c2ccco2)S(=O)(=O)c2cc(Cl)c(Cl)cc2Cl)cc1,nt,nt,134*,-11,nt,nt
CN(CC(=O)NCc1ccc(F)cc1)S(=O)(=O)c1ccc(Br)s1,0,-12,1,7,-22*,2
Cc1noc(C)c1NC(=O)N[C@H]1CC[C@@H](CC(=O)N2CCCCC2)O[C@H]1CO,-2,5,nt,-11[16.7 µM],2,4
C[C@@]12C(=O)N(Cc3ccccc3)CC(=O)N1[C@H]1c3cc(Cl)ccc3OC[C@@H]1[C@@H]2c1ccccc1,-3,-22,0,61*,8,3
COc1ccc(CN2CC3(CN(C(=O)Cc4ccncc4)C3)c3c([nH]c4cc(OC)ccc34)[C@H]2CO)cc1,3,8,nt,nt,-2,nt
Cn1c(=O)c2cc(NC(=S)NCc3ccccc3F)ccc2n1Cc1cccc(C(F)(F)F)c1,3,-10,33,nt,-3,-1
CN(c1ccccc1)S(=O)(=O)c1cccc(C(=O)OCC(=O)NCc2ccco2)c1,-2,-1,-2,-1,-24*,-1
